Laboratory results published in paper PMC7689895 (ACS Omega, 2020).
pIC50: −log10 of the molar value. Values after ≈ are worked out from the molar mass of the structure shown.

Assays:
FRHK-4 = assay: Cytotoxicity test; format: cell-based; conditions: FRHK-4 cell line
Outline: (§1)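 Stocks of 50 mg/mL in DMSO, with antibiotic–antimycotic added, were diluted twofold in DMEM. Cells at 2 × 10⁵ cells/mL were grown 24 h at 37 °C under 5% CO₂ to confluence, then exposed 72 h. Morphology was scored daily by inverted microscopy. Viable cells were counted by 0.4% trypan blue exclusion after trypsinisation. CC50 halves OD492 of treated versus untreated uninfected cells. Triplicates.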

Cytotoxicity test [1] = format: cell-based; conditions: rhesus monkey, uninfected FRHK-4 cells
Outline: as §1

[2] = tested on: adenovirus type 7 (HAdV7); assay: Plaque assay for antiviral activity, Hep-2 cells; format: cell-based; conditions: for mean % of reduction, adenovirus type 7: nontoxic dose, viral titers 1 × 10^5, 1 × 10^6, 1 × 10^7
Outline: (§2)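 Nontoxic dilutions were mixed 1:1 (100 µL each) with virus (10⁵–10⁷) for 0.5 h at 37 °C. Tenfold dilutions were plated on Hep-2 (HAdV7), FRHK-4 (HAV HM175) or BGM (CBV4), adsorbed 1 h at 37 °C under 5% CO₂, and overlaid with 2× DMEM plus 1% agarose. Plaques were fixed with formalin, stained with crystal violet and counted as pfu/mL. IC50 is the half-maximal plaque reduction; SI = CC50/IC50. Triplicates.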

coxsackievirus B4 (CBV4) = assay: Plaque assay for antiviral activity, BGM cells; format: cell-based; conditions: for SI: CC50/IC50 ratio; for mean % of reduction, coxsackievirus B4: nontoxic dose, viral titers 1 × 10^5, 1 × 10^6, 1 × 10^7
Outline: as §2

Vero = assay: Cytotoxicity test; format: cell-based; conditions: Vero cell line
Outline: as §1

Cytotoxicity test [3] = format: cell-based; conditions: African green monkey, uninfected Vero cells
Outline: as §1

BGM = assay: Cytotoxicity test; format: cell-based; conditions: for nontoxic dose: BGM cell line
Outline: as §1

Cytotoxicity test [4] = format: cell-based; conditions: African green monkey, uninfected BGM cells
Outline: as §1

HCVcc genotype 4 = assay: Antiviral bioassay against ED-43/SG-Feo; format: cell-based, hepatitis C virus genotype 4a; conditions: for mean % of reduction, HCVcc genotype 4: nontoxic dose, viral titers 1 × 10^5, 1 × 10^6, 1 × 10^7
USP7 enzyme = USP7 enzyme (Homo sapiens, UniProt Q93009); assay: USP7 Inhibitor Screening Assay Kit; format: biochemical; conditions: for inhibition at 0.1 µg/mL / inhibition at 1 µg/mL / inhibition at 10 µg/mL / inhibition at 100 µg/mL: read-out: inhibition percentage against USP7
Chain of USP7 enzyme (Q93009 whole entry): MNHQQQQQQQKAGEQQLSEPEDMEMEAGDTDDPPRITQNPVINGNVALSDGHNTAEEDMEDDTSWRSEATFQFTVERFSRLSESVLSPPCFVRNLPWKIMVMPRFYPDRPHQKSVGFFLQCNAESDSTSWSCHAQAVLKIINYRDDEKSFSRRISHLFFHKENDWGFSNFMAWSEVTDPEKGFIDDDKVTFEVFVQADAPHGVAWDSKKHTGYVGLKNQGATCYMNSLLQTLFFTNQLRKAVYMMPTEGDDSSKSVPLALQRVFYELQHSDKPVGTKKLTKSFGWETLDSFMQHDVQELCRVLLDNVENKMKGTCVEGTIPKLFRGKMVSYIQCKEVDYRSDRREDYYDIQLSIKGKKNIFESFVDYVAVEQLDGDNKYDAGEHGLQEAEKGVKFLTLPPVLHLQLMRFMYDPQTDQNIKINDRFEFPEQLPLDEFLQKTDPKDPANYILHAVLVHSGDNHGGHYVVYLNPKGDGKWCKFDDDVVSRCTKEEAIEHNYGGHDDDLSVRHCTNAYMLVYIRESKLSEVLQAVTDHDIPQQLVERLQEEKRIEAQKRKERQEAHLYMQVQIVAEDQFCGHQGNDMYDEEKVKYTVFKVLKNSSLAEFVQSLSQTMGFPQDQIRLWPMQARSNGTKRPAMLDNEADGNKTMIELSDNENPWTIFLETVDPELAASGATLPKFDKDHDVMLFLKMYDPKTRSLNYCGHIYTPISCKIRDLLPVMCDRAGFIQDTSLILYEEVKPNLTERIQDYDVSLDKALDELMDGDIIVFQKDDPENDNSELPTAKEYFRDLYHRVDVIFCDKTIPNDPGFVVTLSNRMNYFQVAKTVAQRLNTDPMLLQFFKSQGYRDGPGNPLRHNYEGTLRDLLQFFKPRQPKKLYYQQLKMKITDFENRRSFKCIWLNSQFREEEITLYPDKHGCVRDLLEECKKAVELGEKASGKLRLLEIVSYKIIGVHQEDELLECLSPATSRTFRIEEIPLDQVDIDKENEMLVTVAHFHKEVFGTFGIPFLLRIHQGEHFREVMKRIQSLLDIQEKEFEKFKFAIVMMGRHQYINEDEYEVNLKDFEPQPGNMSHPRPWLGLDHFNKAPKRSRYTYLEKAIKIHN
Outline: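 Human recombinant USP7 from a commercial kit was stabilised with DTT and used at 0.4 ng/µL. Ub-AMC substrate was diluted 400-fold in 1× assay buffer, test compound or inhibitor buffer was added, and the enzyme started the reaction. After 30 min at room temperature with rotation, fluorescence was read at 360 nm excitation and 460 nm emission, minus blank.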

[5] = tested on: hepatitis A virus (HAV) HM175; assay: Plaque assay for antiviral activity, FRHK-4 cells; format: cell-based; conditions: for mean % of reduction, hepatitis A virus HM175: nontoxic dose, viral titers 1 × 10^5, 1 × 10^6, 1 × 10^7
Outline: as §2

Huh 7.5 = assay: Cytotoxicity test; format: cell-based; conditions: Huh 7.5 cell line
Outline: as §1

Cytotoxicity test [6] = format: cell-based; conditions: human, uninfected Huh 7.5 cells
Outline: as §1

[7] = tested on: herpes simplex virus type 1 (HSV-1); assay: Plaque assay for antiviral activity, Vero cells; format: cell-based; conditions: for IC50: Human alphaherpesvirus 1, Vero; for mean % of reduction, herpes simplex virus type-1: nontoxic dose, viral titers 1 × 10^5, 1 × 10^6, 1 × 10^7
Hep-2 = assay: Cytotoxicity test; format: cell-based; conditions: Hep-2 cell line
Outline: as §1

Cytotoxicity test [8] = format: cell-based; conditions: human, uninfected Hep-2 cells
Outline: as §1

Row | Structure (SMILES) | nontoxic dose (FRHK-4) [µg/mL] | mean % of reduction, adenovirus type 7 [2] [%] | nontoxic dose (Vero) [µg/mL] | nontoxic dose (BGM) [µg/mL] | mean % of reduction, HCVcc genotype 4 (HCVcc genotype 4) [%] | mean % of reduction, hepatitis A virus HM175 [5] [%] | nontoxic dose (Huh 7.5) [µg/mL] | nontoxic dose (Hep-2) [µg/mL] | mean % of reduction, coxsackievirus B4 (coxsackievirus B4 (CBV4)) [%] | mean % of reduction, herpes simplex virus type-1 [7] | other results
1 | N#Cc1cc(-c2nc3ccccc3s2)c(=O)n(NS(=O)(=O)c2ccccc2)c1N [compound 13a, N-(6-Amino-3-(benzo[d]thiazole-2-yl)-5-cyano-2-oxopyridine-1(2H)-yl)benzensulfonamide] | 110 | 50 | 110 | 100 | 56.7 | 60 | 100 | 110 |  |  | CC50 (Cytotoxicity test [1]): 260 µg/mL (≈ 614 µM); SI ([2]; CC50/IC50 ratio, Adenovirus Type 7): 2.45; SI (coxsackievirus B4 (CBV4); Coxsackievirus B4): 2.86; CC50 (Cytotoxicity test [3]): 280 µg/mL (≈ 661 µM); CC50 (Cytotoxicity test [4]): 240 µg/mL (≈ 567 µM); SI (HCVcc genotype 4; CC50/IC50 ratio, HCVcc Genotype 4): 3.09; pIC50 (USP7 enzyme): 4.95; inhibition at 0.1 µg/mL (USP7 enzyme): 11.8%; inhibition at 1 µg/mL (USP7 enzyme): 35.8%; inhibition at 10 µg/mL (USP7 enzyme): 54%; inhibition at 100 µg/mL (USP7 enzyme): 81.5%; SI ([5]; CC50/IC50 ratio, Hepatitis A Virus HM175): 2.89; IC50 ([5]; Hepatovirus A, FRhK-4): 90 µg/mL (≈ 213 µM); CC50 (Cytotoxicity test [6]): 260 µg/mL (≈ 614 µM); SI ([7]; CC50/IC50 ratio, Herpes Simplex Virus): 3.73; IC50 [7]: 75 µg/mL (≈ 177 µM); CC50 (Cytotoxicity test [8]): 270 µg/mL (≈ 638 µM)
2 | Nc1nc2c(ncn2COCCO)c(=O)[nH]1 [acyclovir, reference compound] |  |  |  |  |  |  |  |  |  |  | CC50 (Cytotoxicity test [3]): 2.8 µg/mL (≈ 12.4 µM); pIC50 (USP7 enzyme): 4.96; inhibition at 0.1 µg/mL (USP7 enzyme): 18.7%; inhibition at 1 µg/mL (USP7 enzyme): 35%; inhibition at 10 µg/mL (USP7 enzyme): 71.7%; inhibition at 100 µg/mL (USP7 enzyme): 84.5%; IC50 [7]: 0.7 µg/mL (≈ 3.11 µM)
3 | N#Cc1cc(-c2nc3ccccc3s2)c(=O)n(NS(=O)(=O)c2ccc(Cl)cc2)c1N [compound 13b, N-(6-Amino-3-(benzo[d]thiazole-2-yl)-5-cyano-2-oxopyridine-1(2H)-yl)-4-chlorobenzensulfonamide] | 100 | 16.7 | 100 | 100 | 26.7 | 26.7 | 100 | 100 | 30.0 | 26.7% | 
4 | O=c1c(-c2nc3ccccc3s2)cc2c(n1NS(=O)(=O)c1ccc(Cl)cc1)CCCC2 [compound 7b] | 130 |  | 130 | 130 |  |  | 130 | 130 |  | - ^a | 
5 | O=c1c(-c2nc3ccccc3s2)cc2c(n1NS(=O)(=O)c1ccccc1)CCCC2 [compound 7a] | 110 | 10.0 | 110 | 110 | 30.0 | 30.0 | 100 | 110 |  | 40.0% | SI (coxsackievirus B4 (CBV4); Coxsackievirus B4): 2.95; IC50 (coxsackievirus B4 (CBV4); Coxsackievirus B4): 88 µg/mL (≈ 201 µM); CC50 (BGM; uninfected host cells, section Coxsackievirus B4): 260 µg/mL (≈ 594 µM)
6 | Cc1ccc(S(=O)(=O)Nn2c(N)c(C#N)cc(-c3nc4ccccc4s3)c2=O)cc1 [compound 13c, N-(6-Amino-3-(benzo[d]thiazole-2-yl)-5-cyano-2-oxopyridine-1(2H)-yl)-4-methylbenzensulfonamide] | 110 | 3.3 | 110 | 110 | 10.0 | 6.7 | 100 | 110 | 10.0 | 10.0% | 
7 | CCOC(=O)c1cc(-c2nc3ccccc3s2)c(=O)n(NS(=O)(=O)c2ccc(C)cc2)c1N [compound 13f, Ethyl-2-amino-5-(benzo[d]thiazole-2-yl)-1-(4-methylphenylsulfonamido)-6-Oxo-1,6-dihydropyridine-3-carboxylate] | 140 | 16.7 | 140 | 130 | 20.0 | 20.0 | 140 | 140 | 20.0 | 23.3% | 
